Data published in ChEMBL document CHEMBL4706536, “Novel HIV-1 capsid-targeting small molecules of the PF74 binding site” (Eur J Med Chem, 2020).

tested on: Human immunodeficiency virus 1; experiment: Antiviral activity against HIV 1 NL4-3 infected in human TZM cells expressing GFP assessed as reduction in LTR-activated GFP expression preincubated for 24 hrs followed by viral infection and measured after 48 hrs; assay type: functional, organism-based; settings: Human immunodeficiency virus 1, NL4-3, TZM
How it was run: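 TZM-GFP cells were seeded at 1×10^4 per well. After 24 h they were given increasing compound concentrations for 24 h, then infected with HIV-1 NL4-3 (MOI = 1) for 48 h. GFP-positive cells were counted versus DMSO control. EC50 came from a log(inhibitor) vs normalized response, variable-slope fit, calculated per independent experiment and averaged. Duplicate wells, ≥2 experiments, mean ± SD.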

SMILES | EC50
CN(C(=O)[C@H](Cc1ccccc1)NC(=O)Cc1c[nH]c2ccc(O)cc12)c1cccc(Br)c1 | 0.38 µM
COc1ccc2[nH]cc(CC(=O)N[C@@H](Cc3ccccc3)C(=O)N(C)c3ccccc3)c2c1 | 0.56 µM
CN(C(=O)[C@H](Cc1ccccc1)NC(=O)Cc1c[nH]c2ccc(O)cc12)c1cccc(Cl)c1 | 0.31 µM
CN(C(=O)[C@H](Cc1ccccc1)NC(=O)Cc1c[nH]c2ccc(O)cc12)c1ccc(F)cc1 | 0.46 µM
COc1ccc2[nH]cc(CC(=O)N[C@@H](Cc3ccccc3)C(=O)N(C)c3ccc(Cl)cc3)c2c1 | 0.31 µM

Next, values leading:

EC50 | SMILES
0.48 µM | CN(C(=O)[C@H](Cc1ccccc1)NC(=O)Cc1c[nH]c2ccc(O)cc12)c1cccc(C(F)(F)F)c1
0.57 µM | COc1ccc2[nH]cc(CC(=O)N[C@@H](Cc3ccccc3)C(=O)N(C)c3ccc(F)cc3)c2c1
0.32 µM | CN(C(=O)[C@H](Cc1ccccc1)NC(=O)Cc1c[nH]c2ccc(O)cc12)c1cccc(F)c1
0.99 µM | COc1ccc2[nH]cc(CC(=O)N[C@@H](Cc3ccccc3)C(=O)N(C)c3cccc(F)c3)c2c1
0.28 µM | COc1ccc2[nH]cc(CC(=O)N[C@@H](Cc3ccccc3)C(=O)N(C)c3ccc(C)cc3)c2c1

tested on: not listed separately; experiment: Cytotoxicity against human TZM cells expressing GFP assessed as reduction in cell viability after 72 hrs by XTT assay; assay type: cell-based; settings: not given
How it was run: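 TZM-GFP cells were seeded at 1×10^4 per well and exposed continuously to increasing compound concentrations for 72 h. Viable cells were measured by XTT. CC50 came from a log(inhibitor) vs normalized response, variable-slope fit, averaged across independent experiments. Duplicate wells, ≥2 experiments, mean ± SD.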

SMILES | CC50 at 72 h
CN(C(=O)[C@H](Cc1ccccc1)NC(=O)Cc1c[nH]c2ccc(O)cc12)c1cccc(C(F)(F)F)c1 | 65 µM
COc1ccc2[nH]cc(CC(=O)N[C@@H](Cc3ccccc3)C(=O)N(C)c3ccc(F)cc3)c2c1 | > 50 µM
CN(C(=O)[C@H](Cc1ccccc1)NC(=O)Cn1cnc2c1c(=O)n(C)c(=O)n2C)c1ccc(F)cc1 | > 50 µM
CN(C(=O)[C@H](Cc1ccccc1)NC(=O)Cc1c[nH]c2ccc(O)cc12)c1cccc(Br)c1 | > 100 µM
COc1ccc2[nH]cc(CC(=O)N[C@@H](Cc3ccccc3)C(=O)N(C)c3ccccc3)c2c1 | 48 µM
CN(C(=O)[C@H](Cc1ccccc1)NC(=O)Cn1cnc2c1c(=O)n(C)c(=O)n2C)c1cccc(F)c1 | > 50 µM
CN(C(=O)[C@H](Cc1ccccc1)NC(=O)Cn1cnc2c1c(=O)n(C)c(=O)n2C)c1ccc(Cl)cc1 | > 50 µM
CN(C(=O)[C@H](Cc1ccccc1)NC(=O)Cc1c[nH]c2ccc(O)cc12)c1cccc(F)c1 | 47 µM
COc1ccc2[nH]cc(CC(=O)N[C@@H](Cc3ccccc3)C(=O)N(C)c3cccc(F)c3)c2c1 | > 50 µM
CN(C(=O)[C@H](Cc1ccccc1)NC(=O)Cn1cnc2c1c(=O)n(C)c(=O)n2C)c1ccccc1 | > 50 µM
CN(C(=O)[C@H](Cc1ccccc1)NC(=O)Cn1cnc2c1c(=O)n(C)c(=O)n2C)c1cccc(Cl)c1 | > 50 µM
CN(C(=O)[C@H](Cc1ccccc1)NC(=O)Cc1c[nH]c2ccc(O)cc12)c1cccc(Cl)c1 | > 100 µM
CN(C(=O)[C@H](Cc1ccccc1)NC(=O)Cc1c[nH]c2ccc(O)cc12)c1ccc(F)cc1 | > 50 µM
Cc1ccc(N(C)C(=O)[C@H](Cc2ccccc2)NC(=O)Cn2cnc3c2c(=O)n(C)c(=O)n3C)cc1 | > 50 µM
COc1ccc2[nH]cc(CC(=O)N[C@@H](Cc3ccccc3)C(=O)N(C)c3ccc(Cl)cc3)c2c1 | > 50 µM
COc1ccc2[nH]cc(CC(=O)N[C@@H](Cc3ccccc3)C(=O)N(C)c3ccc(C)cc3)c2c1 | > 50 µM
CCN(C(=O)[C@H](Cc1ccccc1)NC(=O)Cn1cnc2c1c(=O)n(C)c(=O)n2C)c1ccccc1 | > 50 µM

tested on: Human immunodeficiency virus 1; experiment: Antiviral activity against HIV 1 NL4-3 infected in human TZM cells expressing GFP assessed as inhibition LTR-activated GFP expression at 2 uM preincubated for 24 hrs followed by viral infection and measured after 48 hrs relative to control; assay type: functional; settings: Human immunodeficiency virus 1, NL4-3, TZM, time 72 hrs
How it was run: (§1)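 TZM-GFP cells were seeded at 1×10^4 per well. After 24 h, medium was replaced with compound at a single concentration. After a further 24 h, cells were infected with HIV-1 NL4-3 (MOI = 1) and incubated 48 h. GFP-positive cells were counted by imaging and expressed as % inhibition of LTR-driven GFP versus compound-free DMSO control. Run in duplicate, at least two independent experiments.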

SMILES | inhibition at 2 µM
CN(C(=O)[C@H](Cc1ccccc1)NC(=O)Cn1cnc2c1c(=O)n(C)c(=O)n2C)c1ccc(F)cc1 | 14%
CN(C(=O)[C@H](Cc1ccccc1)NC(=O)Cn1cnc2c1c(=O)n(C)c(=O)n2C)c1cccc(F)c1 | 1%
CN(C(=O)[C@H](Cc1ccccc1)NC(=O)Cn1cnc2c1c(=O)n(C)c(=O)n2C)c1ccc(Cl)cc1 | 6%
CN(C(=O)[C@H](Cc1ccccc1)NC(=O)Cn1cnc2c1c(=O)n(C)c(=O)n2C)c1ccccc1 | 10%
CN(C(=O)[C@H](Cc1ccccc1)NC(=O)Cn1cnc2c1c(=O)n(C)c(=O)n2C)c1cccc(Cl)c1 | 0%
Cc1ccc(N(C)C(=O)[C@H](Cc2ccccc2)NC(=O)Cn2cnc3c2c(=O)n(C)c(=O)n3C)cc1 | 18%
CCN(C(=O)[C@H](Cc1ccccc1)NC(=O)Cn1cnc2c1c(=O)n(C)c(=O)n2C)c1ccccc1 | 0%

tested on: Human immunodeficiency virus 1; experiment: Antiviral activity against HIV 1 NL4-3 infected in human TZM cells expressing GFP assessed as inhibition LTR-activated GFP expression at 20 uM preincubated for 24 hrs followed by viral infection and measured after 48 hrs relative to control; assay type: functional; settings: Human immunodeficiency virus 1, NL4-3, TZM, time 72 hrs; how it was run: as §1

SMILES | inhibition at 20 µM
CN(C(=O)[C@H](Cc1ccccc1)NC(=O)Cn1cnc2c1c(=O)n(C)c(=O)n2C)c1ccc(F)cc1 | 85%
CN(C(=O)[C@H](Cc1ccccc1)NC(=O)Cn1cnc2c1c(=O)n(C)c(=O)n2C)c1cccc(F)c1 | 67%
CN(C(=O)[C@H](Cc1ccccc1)NC(=O)Cn1cnc2c1c(=O)n(C)c(=O)n2C)c1ccc(Cl)cc1 | 96%
CN(C(=O)[C@H](Cc1ccccc1)NC(=O)Cn1cnc2c1c(=O)n(C)c(=O)n2C)c1ccccc1 | 94%
CN(C(=O)[C@H](Cc1ccccc1)NC(=O)Cn1cnc2c1c(=O)n(C)c(=O)n2C)c1cccc(Cl)c1 | 71%
Cc1ccc(N(C)C(=O)[C@H](Cc2ccccc2)NC(=O)Cn2cnc3c2c(=O)n(C)c(=O)n3C)cc1 | 98%
CCN(C(=O)[C@H](Cc1ccccc1)NC(=O)Cn1cnc2c1c(=O)n(C)c(=O)n2C)c1ccccc1 | 94%

tested on: not listed separately; experiment: Half life in human liver microsomes at 1 uM in presence of NADPH preincubated for 15 mins followed by NADPH addition and measured up to 60 mins by LC-MS/MS analysis; assay type: ADME, Microsome; settings: time 15-75 min
How it was run: (§2)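 Compound at 1 µM final was preincubated 15 min at 37 °C with human or mouse liver microsomes (0.5 mg/mL protein) and 1 mM MgCl2 in 0.1 M potassium phosphate, pH 7.4. The reaction was started with 1 mM NADPH at 37 °C and sampled at 0, 5, 15, 30 and 60 min. Samples were quenched in acetonitrile/0.1% formic acid with internal standard; t1/2 was determined by LC-MS/MS. A no-NADPH control ran in parallel. Done in duplicate.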

half-life at 1 µM | SMILES
1.2 min | COc1ccc2[nH]cc(CC(=O)N[C@@H](Cc3ccccc3)C(=O)N(C)c3ccccc3)c2c1
4.7 min | CN(C(=O)[C@H](Cc1ccccc1)NC(=O)Cn1cnc2c1c(=O)n(C)c(=O)n2C)c1ccccc1
1.8 min | COc1ccc2[nH]cc(CC(=O)N[C@@H](Cc3ccccc3)C(=O)N(C)c3ccc(Cl)cc3)c2c1

tested on: not listed separately; experiment: Half life in mouse liver microsomes at 1 uM in presence of NADPH preincubated for 15 mins followed by NADPH addition and measured up to 60 mins by LC-MS/MS analysis; assay type: ADME, Microsome; settings: time 15-75 min; how it was run: as §2

half-life at 1 µM | SMILES
0.5 min | COc1ccc2[nH]cc(CC(=O)N[C@@H](Cc3ccccc3)C(=O)N(C)c3ccccc3)c2c1
1.2 min | CN(C(=O)[C@H](Cc1ccccc1)NC(=O)Cn1cnc2c1c(=O)n(C)c(=O)n2C)c1ccccc1
0.6 min | COc1ccc2[nH]cc(CC(=O)N[C@@H](Cc3ccccc3)C(=O)N(C)c3ccc(Cl)cc3)c2c1
